# Data from ChEMBL document CHEMBL1149415, “Discovery and structure-activity relationship of antagonists of B-cell lymphoma 2 family proteins with chemopotentiation activity in vitro and in vivo” (J Med Chem, 2006).
# Calls of active or inactive are those of the source. The calls are words filed in the database; no cut-off is given here.
# Legend:
# [1] = molecular target: Apoptosis regulator Bcl-2 (Homo sapiens, UniProt P10415); assay: Binding affinity to Bcl2 by fluorescence polarization assay
# Chain of Apoptosis regulator Bcl-2 (P10415 whole entry): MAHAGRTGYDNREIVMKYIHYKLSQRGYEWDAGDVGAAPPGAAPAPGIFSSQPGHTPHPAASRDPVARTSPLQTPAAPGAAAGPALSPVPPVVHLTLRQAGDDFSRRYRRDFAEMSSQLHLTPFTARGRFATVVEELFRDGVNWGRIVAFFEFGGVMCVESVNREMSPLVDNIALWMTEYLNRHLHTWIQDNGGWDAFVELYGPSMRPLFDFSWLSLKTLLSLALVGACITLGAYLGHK
# Bcl-2-like protein 1 [2] = molecular target: T1, Bcl-2-like protein 1 (Homo sapiens, UniProt Q07817); assay: Binding affinity to Bcl-XL by fluorescence polarization assay
# Target sequence in this assay (Q07817 whole entry): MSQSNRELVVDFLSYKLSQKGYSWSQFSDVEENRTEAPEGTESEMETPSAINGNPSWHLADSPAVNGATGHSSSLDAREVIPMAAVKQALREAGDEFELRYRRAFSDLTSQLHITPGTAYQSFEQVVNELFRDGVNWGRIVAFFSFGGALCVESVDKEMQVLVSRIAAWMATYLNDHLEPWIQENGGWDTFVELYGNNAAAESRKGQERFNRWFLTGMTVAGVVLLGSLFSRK
# Bcl-2-like protein 1 [3] = molecular target: T1, Bcl-2-like protein 1; assay: Binding affinity to Bcl-XL in 1% human serum by fluorescence polarization assay
# Target sequence in this assay (Q07817 whole entry): as above
# Bcl-2-like protein 1 [4] = molecular target: T1, Bcl-2-like protein 1; assay: Activity towards mouse FL5.12 cell line transfected with Bcl-XL in presence of 3% fetal bovine serum; type: functional
# Outline: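 Bcl-XL-transfected murine FL5.12 (IL-3 dependent) grown in RPMI with 10% FBS and WEHI-3B conditioned medium as the IL-3 source. Switched to IL-3-depleted, FBS-free medium for 2 days. Then placed in gelatin assay medium (3.4 mg/mL bovine gelatin) or 3% FBS assay medium. Serial compound dilutions added for 24 h. Viability read by MTS or CellTiter-Glo; duplicate values per determination; EC50.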
# Target sequence in this assay (Q07817 whole entry): as above
# Bcl-2-like protein 1 [5] = molecular target: T1, Bcl-2-like protein 1; assay: Inhibitory activity against Bcl-XL in presence of 1% human serum
# Outline: (§1)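 Competitive fluorescence polarization assay: serial compound dilutions compete with 30 nM f-Bad peptide (FITC-labelled) for binding to 60 nM Bcl-XL. Human serum (1%) or individual serum proteins are added to the assay buffer. Protein levels: HSA 0.42 mg/mL, HSA-III 0.146 mg/mL, α1-acid glycoprotein 0.0095 mg/mL. IC50 is calculated from duplicate values per determination.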
# Target sequence in this assay (Q07817 whole entry): as above
# Bcl-2-like protein 1 [6] = molecular target: T1, Bcl-2-like protein 1; assay: Inhibitory activity against Bcl-XL in presence of HSA from 1% human serum; outline: as §1
# Target sequence in this assay (Q07817 whole entry): as above
# Bcl-2-like protein 1 [7] = molecular target: T1, Bcl-2-like protein 1; assay: Inhibitory activity against Bcl-XL in presence of HSA3 from 1% human serum
# Target sequence in this assay (Q07817 whole entry, looked up): as the sequence (Q07817 whole entry) above
# Bcl-2-like protein 1 [8] = molecular target: T1, Bcl-2-like protein 1; assay: Inhibitory activity against Bcl-XL in presence of alpha-1 acid glycoprotein from 1% human serum; outline: as §1
# Target sequence in this assay (Q07817 whole entry): as above
# Bcl-2-like protein 1 [9] = molecular target: T1, Bcl-2-like protein 1; details: 10 uM
# Bcl-2-like protein 2 = molecular target: T2, Bcl-2-like protein 2 (Homo sapiens, UniProt Q92843); assay: Binding affinity to Bclw
# T2 sequence (Q92843 whole entry): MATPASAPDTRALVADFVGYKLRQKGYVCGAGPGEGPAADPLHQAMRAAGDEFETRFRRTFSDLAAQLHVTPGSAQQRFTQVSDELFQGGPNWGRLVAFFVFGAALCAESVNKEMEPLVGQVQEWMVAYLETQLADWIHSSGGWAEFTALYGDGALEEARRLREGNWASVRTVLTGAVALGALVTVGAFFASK
# [10] = molecular target: Induced myeloid leukemia cell differentiation protein Mcl-1 (Homo sapiens, UniProt Q07820); assay: Binding affinity to Mcl1
# Chain of Induced myeloid leukemia cell differentiation protein Mcl-1 (Q07820 whole entry): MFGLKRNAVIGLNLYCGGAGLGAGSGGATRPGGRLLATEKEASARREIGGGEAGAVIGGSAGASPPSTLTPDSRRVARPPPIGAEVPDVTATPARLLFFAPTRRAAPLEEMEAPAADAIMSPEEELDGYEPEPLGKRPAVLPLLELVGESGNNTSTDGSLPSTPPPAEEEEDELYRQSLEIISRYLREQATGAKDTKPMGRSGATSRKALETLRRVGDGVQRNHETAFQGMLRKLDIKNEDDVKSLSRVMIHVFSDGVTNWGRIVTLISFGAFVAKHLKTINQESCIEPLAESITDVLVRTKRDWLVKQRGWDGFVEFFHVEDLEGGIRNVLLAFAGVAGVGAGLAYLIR
# A549 [11] = assay: Effect on viability of human A549 lung carcinoma cells at 20 uM after 48h by MTS assay in presence of 10% fetal bovine serum; type: functional, cell-based
# Outline: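 A549 seeded in DMEM with 5% FBS the day before. Medium removed and UV-C applied (start 32 mJ/cm², halved each step), then compound added in DMEM with 10% FBS. Viability by MTS at 48 h post-exposure, expressed as percent of untreated samples.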
# A549 [12] = assay: Effect of viability of human A549 lung carcinoma cells at 20uM after 48h by MTS assay in presence of paclitaxel; type: functional, cell-based
# Outline: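 A549 seeded in DMEM with 5% FBS the day before. Pretreated 48 h with paclitaxel serial 3-fold dilutions from 20 nM, then coincubated 48 h with paclitaxel plus compound in DMEM with 0.34% gelatin (serum-free). Viability by MTS, normalized to untreated cells.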
# A549 [13] = assay: Antiproliferative activity against human A549 lung carcinoma cell xenograft tumor model in scid mice in presence of paclitaxel at MTD; type: functional
# Outline: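 A549 cells (5 × 10⁶ in 50% Matrigel) inoculated subcutaneously into flank; groups of equal tumor size (N = 10) assigned at ~250 mm³ (day 15). Dosing ip: agent 75 mg/kg/day days 16-36 in 5% Tween 80/20% PEG/75% 0.1 M NaPO₄ pH ~4.0; paclitaxel 30 mg/kg/day days 16, 20, 24. Calipers twice weekly, V = L × W²; %ILS as median time to 1 cm³.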
# Albumin = Albumin (Homo sapiens, UniProt P02768); assay: Binding affinity for human serum albumin domain III
# Chain of Albumin (P02768 whole entry, the tested form may be a part): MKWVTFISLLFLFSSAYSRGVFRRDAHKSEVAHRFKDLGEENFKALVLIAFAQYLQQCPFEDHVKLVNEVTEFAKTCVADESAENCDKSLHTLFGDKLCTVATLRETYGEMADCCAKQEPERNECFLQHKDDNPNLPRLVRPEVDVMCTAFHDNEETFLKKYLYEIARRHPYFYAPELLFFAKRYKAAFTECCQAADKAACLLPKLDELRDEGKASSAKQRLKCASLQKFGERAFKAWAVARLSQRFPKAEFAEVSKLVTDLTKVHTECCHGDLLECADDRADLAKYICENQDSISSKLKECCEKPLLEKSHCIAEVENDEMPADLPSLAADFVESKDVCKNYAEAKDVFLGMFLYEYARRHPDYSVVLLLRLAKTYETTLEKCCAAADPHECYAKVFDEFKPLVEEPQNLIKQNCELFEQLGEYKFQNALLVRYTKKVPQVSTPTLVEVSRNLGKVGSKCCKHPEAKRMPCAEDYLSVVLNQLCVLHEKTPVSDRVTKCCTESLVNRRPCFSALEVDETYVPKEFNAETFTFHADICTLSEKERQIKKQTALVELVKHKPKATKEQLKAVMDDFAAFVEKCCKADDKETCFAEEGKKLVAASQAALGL
# Bcl-2-like protein 1 [14] = molecular target: T1, Bcl-2-like protein 1; assay: Binding affinity to Bcl-XL in 10% human serum by fluorescence polarization assay
# Outline: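 Competitive fluorescence polarization: serial compound dilutions compete with 30 nM f-Bad peptide (FITC-labelled) for 60 nM Bcl-XL. Human serum at 10% added to the assay buffer. Duplicate values per determination; Ki calculated.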
SMILES,Ki [1],Ki (Bcl-2-like protein 1 [2]),Ki (Bcl-2-like protein 1 [3]),EC50 (Bcl-2-like protein 1 [4]),other results
COc1cc(CCCN2CCOCC2)ccc1-c1ccc(C(=O)NS(=O)(=O)c2ccc(N[C@@H](CSc3ccccc3)CC(=O)N(C)C)c([N+](=O)[O-])c2)cc1,121 nM,1.7 nM,1000 nM,7630 nM,–
CC1(C)CCN(c2ccc(C(=O)NS(=O)(=O)c3ccc(N[C@H](CCCCN)CSc4ccccc4)c([N+](=O)[O-])c3)cc2)CC1,231 nM,1 nM,256 nM,20800 nM,–
CN(C)CC[C@H](CSc1ccccc1)Nc1ccc(S(=O)(=O)NC(=O)c2ccc(N3CCC(C)(C)CC3)cc2)cc1[N+](=O)[O-],67 nM,0.8 nM,360 nM,5100 nM,Kd (Bcl-2-like protein 2): 459 nM; Kd [10]: > 10000 nM; Activity (A549 [11]): Active; Activity (A549 [12]): Active; Activity (A549 [13]): 75%; Kd (Albumin): 13600 nM
O=C(NS(=O)(=O)c1ccc(NCCSc2ccccc2)c([N+](=O)[O-])c1)c1ccc(N2CCOCC2)cc1,> 10000 nM,1080 nM,> 10000 nM,–,–
CC1(C)CCN(c2ccc(C(=O)NS(=O)(=O)c3ccc(NCCSc4ccccc4)c([N+](=O)[O-])c3)cc2)CC1,192 nM,19 nM,652 nM,–,–
COc1cc(CCCN(C)C)ccc1-c1ccc(C(=O)NS(=O)(=O)c2ccc(NCCSc3ccccc3)c([N+](=O)[O-])c2)cc1,1230 nM,106 nM,730 nM,–,Ki (Bcl-2-like protein 1 [14]): 5660 nM
CC1(C)CCN(c2ccc(C(=O)NS(=O)(=O)c3ccc(N[C@@H](CCN4CCOCC4)CSc4ccccc4)c([N+](=O)[O-])c3)cc2)CC1,732 nM,75 nM,6050 nM,9310 nM,–
CC(C)(C)OC(=O)N1CCN(c2ccc(C(=O)NS(=O)(=O)c3ccc(NCCSc4ccccc4)c([N+](=O)[O-])c3)cc2)CC1,2880 nM,396 nM,3350 nM,–,–
CC(=O)N1CCN(c2ccc(C(=O)NS(=O)(=O)c3ccc(NCCSc4ccccc4)c([N+](=O)[O-])c3)cc2)CC1,> 10000 nM,894 nM,2970 nM,–,–
COc1cc(CCCN2CCOCC2)ccc1-c1ccc(C(=O)NS(=O)(=O)c2ccc(N[C@H](CCCCN)CSc3ccccc3)c([N+](=O)[O-])c2)cc1,70 nM,0.8 nM,29.6 nM,9000 nM,–
COc1cc(CCCN2CCOCC2)ccc1-c1ccc(C(=O)NS(=O)(=O)c2ccc(N[C@H](CCCN(C)C)CSc3ccccc3)c([N+](=O)[O-])c2)cc1,317 nM,0.9 nM,71 nM,8600 nM,–
CN(C)C(=O)C[C@H](CSc1ccccc1)Nc1ccc(S(=O)(=O)NC(=O)c2ccc(N3CCC(C)(C)CC3)cc2)cc1[N+](=O)[O-],75 nM,3.1 nM,1790 nM,15000 nM,–
COc1cc(CC(=O)N(C)C)ccc1-c1ccc(C(=O)NS(=O)(=O)c2ccc(NCCSc3ccccc3)c([N+](=O)[O-])c2)cc1,> 10000 nM,251 nM,> 10000 nM,–,–
COc1cc(CN(C)C)ccc1-c1ccc(C(=O)NS(=O)(=O)c2ccc(NCCSc3ccccc3)c([N+](=O)[O-])c2)cc1,4570 nM,426 nM,1000 nM,–,–
COc1cc(CCCN2CCOCC2)ccc1-c1ccc(C(=O)NS(=O)(=O)c2ccc(N[C@H](CCN(C)C)CSc3ccccc3)c([N+](=O)[O-])c2)cc1,116 nM,< 0.5 nM,148 nM,2080 nM,Kd (Albumin): 94000 nM

# Continued, in another order:
Ki [1],Ki (Bcl-2-like protein 1 [2]),Ki (Bcl-2-like protein 1 [3]),EC50 (Bcl-2-like protein 1 [4]),SMILES,other results
55 nM,1.1 nM,> 10000 nM,7000 nM,CC1(C)CCN(c2ccc(C(=O)NS(=O)(=O)c3ccc(N[C@H](CCN4CCOCC4)CSc4ccccc4)c([N+](=O)[O-])c3)cc2)CC1,–
2160 nM,250 nM,1140 nM,59200 nM,COc1cc(CCCN2CCOCC2)ccc1-c1ccc(C(=O)NS(=O)(=O)c2ccc(N[C@@H](CCN(C)C)CSc3ccccc3)c([N+](=O)[O-])c2)cc1,–
–,2520 nM,> 10000 nM,–,O=C(NS(=O)(=O)c1ccc(NCCSc2ccccc2)c([N+](=O)[O-])c1)c1ccc(N2CCNCC2)cc1,–
400 nM,38.9 nM,1000 nM,–,COc1cc(CCC(=O)N(C)C)ccc1-c1ccc(C(=O)NS(=O)(=O)c2ccc(NCCSc3ccccc3)c([N+](=O)[O-])c2)cc1,–
1260 nM,252 nM,3850 nM,16100 nM,CN(C)CC[C@@H](CSc1ccccc1)Nc1ccc(S(=O)(=O)NC(=O)c2ccc(N3CCC(C)(C)CC3)cc2)cc1[N+](=O)[O-],–
58.8 nM,< 0.5 nM,215 nM,6000 nM,COc1cc(CCCN2CCOCC2)ccc1-c1ccc(C(=O)NS(=O)(=O)c2ccc(N[C@H](CCCCN(C)C)CSc3ccccc3)c([N+](=O)[O-])c2)cc1,–
73 nM,1.2 nM,174 nM,3890 nM,CN(C)CCCC[C@H](CSc1ccccc1)Nc1ccc(S(=O)(=O)NC(=O)c2ccc(N3CCC(C)(C)CC3)cc2)cc1[N+](=O)[O-],–
433 nM,36 nM,2500 nM,–,O=C(NS(=O)(=O)c1ccc(NCCSc2ccccc2)c([N+](=O)[O-])c1)c1ccc(-c2ccc(F)cc2)cc1,IC50 (Bcl-2-like protein 1 [5]): > 10000 nM; IC50 (Bcl-2-like protein 1 [6]): > 10000 nM; IC50 (Bcl-2-like protein 1 [7]): 6300 nM; IC50 (Bcl-2-like protein 1 [8]): 122 nM; inhibition (Bcl-2-like protein 1 [9]): 1%
3260 nM,665 nM,998 nM,–,COc1cc(CCN(C)C)ccc1-c1ccc(C(=O)NS(=O)(=O)c2ccc(NCCSc3ccccc3)c([N+](=O)[O-])c2)cc1,–
1980 nM,471 nM,> 10000 nM,–,COc1cc(C(=O)N(C)C)ccc1-c1ccc(C(=O)NS(=O)(=O)c2ccc(NCCSc3ccccc3)c([N+](=O)[O-])c2)cc1,–
721 nM,21.5 nM,2960 nM,–,COc1cc(CCCO)ccc1-c1ccc(C(=O)NS(=O)(=O)c2ccc(NCCSc3ccccc3)c([N+](=O)[O-])c2)cc1,–
366 nM,57.9 nM,790 nM,–,COc1cc(CCC(=O)N2CCOCC2)ccc1-c1ccc(C(=O)NS(=O)(=O)c2ccc(NCCSc3ccccc3)c([N+](=O)[O-])c2)cc1,–
3540 nM,294 nM,869 nM,–,CN(C)C(=O)N1CCN(c2ccc(C(=O)NS(=O)(=O)c3ccc(NCCSc4ccccc4)c([N+](=O)[O-])c3)cc2)CC1,–
165 nM,< 0.5 nM,> 10000 nM,2110 nM,COc1cc(CCCN2CCOCC2)ccc1-c1ccc(C(=O)NS(=O)(=O)c2ccc(N[C@H](CCN3CCOCC3)CSc3ccccc3)c([N+](=O)[O-])c2)cc1,–
402 nM,10.4 nM,580 nM,–,COc1cc(CCCN2CCOCC2)ccc1-c1ccc(C(=O)NS(=O)(=O)c2ccc(NCCSc3ccccc3)c([N+](=O)[O-])c2)cc1,Ki (Bcl-2-like protein 1 [14]): 4300 nM
92.1 nM,2.6 nM,728 nM,14100 nM,CN(C)CCC[C@H](CSc1ccccc1)Nc1ccc(S(=O)(=O)NC(=O)c2ccc(N3CCC(C)(C)CC3)cc2)cc1[N+](=O)[O-],–
